# Rows were chosen to be rich in hits. Some 2.3% of all compounds tested hit in one or more screens of this group.
# ABCG2 inh: human ABCG2 inhibition, ABCB1 as counter-screen | Q9UNQ0 | IgMXP3 cells, JC-1 efflux, flow cytometry | inhibition, % at 6.6 µM | 0.1% of 190,000 active | AID 1325;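 active = inhibition above 80%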;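 note: 0% = DMSO and 100% = nicardipine control wells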
#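 Test system: IgMXP3 cells (ABCG2) mixed with DDAO far-red-labelled CCRF-Adr cells (ABCB1). Reagent: JC-1 transporter substrate. Compound dosing: single test compound dose, 6.6 µM final. Times: 10 min compound exposure, 25 °C. Detection: flow cytometry of retained JC-1 fluorescence. Read-out basis: efflux inhibition in percent versus controls. Controls: nicardipine and DMSO wells.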
# MEKK2 WT-MEK5: raises or lowers MEK5 binding to wildtype human MEKK2 PB1 domain | Q9Y2U5 | bead flow cytometry, Alexa488-MEK5 binding to MEKK2 WT; actives lie on both sides | binding response (% of control), % at 10 µM | 1.1% of 290,000 active | AID 1531; in the data active = binding response below about 67% or above about 130%
# MEKK3 PB1 HTS: modulators (inhibitors or enhancers) of MEK5 binding to human MEKK3 PB1 domain; binding response (% of control), % at 10 µM; AID 1529; 1.4% of 290,000 active; Q99759; bead-based flow cytometry, Alexa488-MEK5 binding to MEKK3; actives lie on both sides; 0 = blocked by unlabeled MEK5, 100 = vehicle;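 active = binding response more than 3 SD above or below the average of its plate-row segment, actives on both sides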;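 note: Alexa488 bead fluorescence after subtracting the streptavidin-only scavenger bead signal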
# MEKK2 mut-MEK5: signal of MEK5 binding to mutant human MEKK2 PB1 domain | bead flow cytometry, Alexa488-MEK5 binding to MEKK2 mutant | percent response, % at 10 µM | 0.35% of 290,000 active; in the data active = percent response above about 24%, passing the limit was not always enough
# ABCB1 inh: inhibitors of human ABCB1 transporter, ABCG2 counter-screen. P08183. inhibition, % at 6.6 µM. 0.067% of 190,000 active. CCRF-Adr cells, JC-1 efflux, flow cytometry; in the data active = inhibition above about 40%;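 note: 0% = vehicle and 100% = reference inhibitor; higher value means more JC-1 retained so stronger ABCB1 efflux block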
# Target sequence (P08183 whole entry, looked up): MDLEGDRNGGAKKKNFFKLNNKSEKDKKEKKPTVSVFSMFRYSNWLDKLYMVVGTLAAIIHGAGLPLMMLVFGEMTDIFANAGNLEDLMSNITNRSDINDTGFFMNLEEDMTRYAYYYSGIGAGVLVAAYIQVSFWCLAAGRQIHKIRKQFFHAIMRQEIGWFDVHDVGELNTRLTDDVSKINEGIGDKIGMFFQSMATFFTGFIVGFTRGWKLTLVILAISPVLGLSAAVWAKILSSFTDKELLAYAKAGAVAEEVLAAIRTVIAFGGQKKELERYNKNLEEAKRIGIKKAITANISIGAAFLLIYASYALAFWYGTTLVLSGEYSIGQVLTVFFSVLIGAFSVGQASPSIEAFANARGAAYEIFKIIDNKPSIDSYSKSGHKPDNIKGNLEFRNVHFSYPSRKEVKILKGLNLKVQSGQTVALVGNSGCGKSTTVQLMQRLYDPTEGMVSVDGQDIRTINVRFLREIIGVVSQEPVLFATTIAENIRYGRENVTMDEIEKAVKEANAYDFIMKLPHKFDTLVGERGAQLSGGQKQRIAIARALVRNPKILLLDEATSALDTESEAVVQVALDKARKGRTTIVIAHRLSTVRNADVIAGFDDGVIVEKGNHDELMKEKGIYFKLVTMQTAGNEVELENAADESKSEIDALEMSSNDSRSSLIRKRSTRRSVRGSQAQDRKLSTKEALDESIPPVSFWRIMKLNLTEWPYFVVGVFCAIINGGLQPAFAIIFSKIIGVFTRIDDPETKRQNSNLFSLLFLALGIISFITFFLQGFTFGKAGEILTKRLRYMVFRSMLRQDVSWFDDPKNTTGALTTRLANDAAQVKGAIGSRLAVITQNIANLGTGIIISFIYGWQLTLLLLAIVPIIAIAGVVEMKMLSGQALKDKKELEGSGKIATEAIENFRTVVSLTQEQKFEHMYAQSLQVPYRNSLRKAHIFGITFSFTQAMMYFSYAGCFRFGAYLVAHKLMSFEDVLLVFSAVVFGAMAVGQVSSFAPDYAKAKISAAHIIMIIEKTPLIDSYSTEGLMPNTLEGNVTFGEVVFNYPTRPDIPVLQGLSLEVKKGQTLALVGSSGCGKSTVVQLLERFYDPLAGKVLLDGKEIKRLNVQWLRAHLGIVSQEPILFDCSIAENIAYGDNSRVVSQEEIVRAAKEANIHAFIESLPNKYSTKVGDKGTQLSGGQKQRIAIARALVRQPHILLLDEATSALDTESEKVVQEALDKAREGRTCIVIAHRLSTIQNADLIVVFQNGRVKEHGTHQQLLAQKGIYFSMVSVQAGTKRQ
# MEKK2wt confirm: raises or lowers MEK5 binding to wildtype human MEKK2, retest. 2.4% of 5,900 active. bead flow cytometry, Alexa488-MEK5 binding to MEKK2 WT; actives lie on both sides. AID 1892. binding response (% of control), % at 10 µM. shares compounds with MEKK3 PB1 HTS; in the data active = binding response below about 16% or above about 210%; inactive = in between
# MEKK2mut-MEK5: signal of MEK5 binding to mutant human MEKK2, retest; percent response, % at 10 µM; 2% of 5,900 active; shares compounds with MEKK3 PB1 HTS; bead flow cytometry, Alexa488-MEK5 binding to MEKK2 mutant; in the data active = percent response mostly above about 71%, no sharp cut-off; inactive = mostly below about 38%;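 note: higher means compound restores mutant binding toward wildtype level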
# MEKK3-MEK5 inh: confirmation of inhibitors of MEK5 binding to human MEKK3; shares compounds with MEKK3 PB1 HTS; bead flow cytometry, Alexa488-MEK5 binding to MEKK3; active compounds read low; binding response (% of control), % at 10 µM; 1.8% of 5,900 active; AID 1894;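 active = binding response below 72% of control, or above a set upper limit, though filed actives all read lower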;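 note: 100% = DMSO only wells and 0% = binding blocked by excess unlabeled MEK5; lower values mean stronger disruption of MEK5 binding to MEKK3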
# * = called active by the depositor; nt = no result shown; [ ] = dose if it differs, or a comment.
SMILES,ABCG2 inh,MEKK2 WT-MEK5,MEKK3 PB1 HTS,MEKK2 mut-MEK5,ABCB1 inh,MEKK2wt confirm,MEKK2mut-MEK5,MEKK3-MEK5 inh
O=C(O)C1CC=CCC1C(=O)Nc1ccc(Oc2ccc(Cl)cc2)cc1 (configuration not stated),-2,91,93,-4,0,nt,nt,nt
COC(=O)CCC(=O)OC1(C)C(=O)C2=CN(CCN3CCOCC3)C(c3ccc(OC)cc3)=CC2=C(Br)C1=O (configuration not stated),nt,149*,127,4,nt,100,0,100
CCOC(=O)CN1C(=O)C(O)(CC(=O)c2cccc(OC)c2)c2ccccc21 (configuration not stated),-5,106,105,9,-6,nt,nt,nt
CCOC(=O)C(NC(=O)NCc1ccc(F)cc1)(OCC)C(F)(F)F (configuration not stated),0,107,128*,4,0,104,1,103
COc1ccc(S(=O)(=O)NCc2nc3nc(C)cc(C)n3n2)cc1OC,nt,102,100,1,nt,nt,nt,nt
COc1ccc(OC)c(NC(=O)c2csc(Cl)c2OC)c1,nt,104,104,7,nt,nt,nt,nt
C/C(=N\NC(=O)CNC(=O)C(c1ccccc1)c1ccccc1)c1ccc(C(C)(C)C)cc1,2,108,162*,1,0,106,-1,98
Cc1c(Cl)cccc1NC(=O)CSc1nc2ncc(Cl)cc2[nH]1,nt,102,102,-1,nt,nt,nt,nt
CCCCc1nc2cc(C(=O)N3CCCC(OCCC)C3)ccc2o1 (configuration not stated),nt,101,103,3,nt,nt,nt,nt
Cc1ccc(-c2[nH]c3ccccc3c2SCCN)cc1,nt,134,105,26,nt,nt,nt,nt
O=C(Cc1coc2ccc3ccccc3c12)NCc1ccccc1,0,91,93,0,0,nt,nt,nt
CC(=O)CSc1nnc2c3ccccc3nc(C(C)(C)C)n12,2,63*[inhibitor],73*[inhibitor],-15,1,101,-4,101
Cc1ccc(C)c2c1N(Cc1ccccc1)C(=O)C21OCCO1,nt,109,104,2,nt,nt,nt,nt
C[N+]1(CCC(=O)c2ccccc2)CCCCC1,4,2.0*[inhibitor],2.0*[inhibitor],-13,0,117,11,114
CCCCCCCNC(=O)C1(CC2CC(c3cccc(Br)c3)=NO2)CCNCC1 (configuration not stated),nt,191*,107,23,nt,143,17,107
COC(CNC(=O)c1c[nH]c2ccc(S(=O)(=O)N(C)c3ccc(F)cc3)cc2c1=O)OC,nt,105,101,3,nt,nt,nt,nt
Fc1ccc(/C=N/N2CCN(Cc3ccccc3)CC2)cc1,nt,102,101,-4,nt,nt,nt,nt
COc1ccc(-c2ccnc(-c3ccc(OCCCF)cc3)n2)cc1,23,98,99,-10,1,nt,nt,nt
CCCN(CCC)CCCNC(=O)c1cn(-c2ccc(OC)cc2)c(=O)c2ccccc12,nt,111,105,6,nt,nt,nt,nt
Cc1ccnn1CCC(=O)N1CCCC(Nc2ccc(F)c(F)c2)C1 (configuration not stated),nt,97,101,5,nt,nt,nt,nt
Cn1nccc1C(=O)NC1CCCc2c1cnn2-c1ccc(C(C)(C)C)cc1 (configuration not stated),nt,103,106,6,nt,nt,nt,nt
CCC1CCCCN1CCCNC(=O)c1ccc2c(c1)NC(=O)CS2 (configuration not stated),nt,116,101,4,nt,nt,nt,nt
Cc1ccc(C)c(S(=O)(=O)N2CCN(CC(=O)Nc3sccc3C#N)CC2)c1,2,107,162*,0,3,94,-2,100
Cc1c(CN2CCC(CO)(CCOc3ccccc3)CC2)[nH]c2c(Cl)cccc12,1,240*,115,28,1,195,50,108
Cc1ccc(/C=C\c2nccc3c2[nH]c2ccccc23)cc1,-4,174*,105,26,-1,190,68,111

# Source: PubChem BioAssay
